This is a sample that favours compounds with a hit; in the whole collection about 4.1% have one here.
KCNQ1 inh: blocks the human KCNQ1 potassium channel; 1.3% of 310,000 active; CHO-K1 KCNQ1, FluxOR thallium flux fluorescence; active compounds read high; B-score at 10 µM; P51787; AID 2642;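 active = compounds whose thallium flux B-score, printed positive for inhibition, exceeds three library SD while starting fluorescence stays within three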;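 also: channel opened by potassium depolarization with thallium stimulus after 20 min compound exposure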
KCNK9 block: inhibitors of human KCNK9 two-pore domain potassium channel | Q9NPC2 | HEK293 KCNK9, FluxOR thallium flux fluorescence; active compounds read low | B-score at 10 µM | 1.2% of 310,000 active | AID 488922;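 active = ratio B-score over 3 SD below the library mean, with starting fluorescence within 5 SD of its mean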;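 also: negative B-score means less thallium flux so channel inhibition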
KCNK3 inh: human KCNK3 channel inhibition, primary screen. AID 602410. 0.84% of 340,000 active. CHO-KCNK3 thallium flux, FluxOR fluorescence; active compounds read low. B-score at 10 µM. O14649;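 active = B-score under library mean minus 4 SD, starting fluorescence ratio at most library mean plus 5 SD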;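 also: more negative B-score means stronger inhibition of thallium flux through KCNK3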
Target sequence (O14649 whole entry, looked up): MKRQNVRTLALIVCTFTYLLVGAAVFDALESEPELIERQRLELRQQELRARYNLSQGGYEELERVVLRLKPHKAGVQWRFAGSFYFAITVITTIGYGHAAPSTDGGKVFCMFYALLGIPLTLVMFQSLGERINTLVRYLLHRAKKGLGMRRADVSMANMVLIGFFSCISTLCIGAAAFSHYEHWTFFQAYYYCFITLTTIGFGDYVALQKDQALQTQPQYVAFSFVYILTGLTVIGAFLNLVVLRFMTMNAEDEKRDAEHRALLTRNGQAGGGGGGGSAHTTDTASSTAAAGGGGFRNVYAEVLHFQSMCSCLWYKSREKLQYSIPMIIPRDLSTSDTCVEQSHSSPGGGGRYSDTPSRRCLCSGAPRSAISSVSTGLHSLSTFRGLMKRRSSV
KCNQ1 act: human KCNQ1 channel potentiation or activation. P51787. CHO-K1 KCNQ1, thallium flux FluxOR fluorescence; active compounds read high. B-score at 10 µM. 0.35% of 310,000 active;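 active = fluorescence ratio B-score, a plate-corrected score, at least three library SD, with initial intensity B-score within 5 SD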
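Medium – assay buffer, equal DMSO in all wells · Material – CHO-K1 cell line with stable KCNQ1 potassium channel expression · Signal – kinetic FluxOR thallium fluorescence, 10-s 1-Hz baseline, 110-s post-stimulus read · Compound – single concentration per compound, DMSO matched to controls · Schedule – 37 °C overnight plating, 90-min dark dye load, 20-min compound pretreatment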
hERG protect: shields human hERG channel from block by proarrhythmic agents; 0.51% of 310,000 active; Q12809; activation (rescue from dofetilide block), less the hit threshold, % at 10 µM; CHO-hERG, FluxOR thallium flux, dofetilide IC70 present; AID 1511;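 active = activation above the mean of controls blocked by dofetilide plus 5 SD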;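 also: thallium influx through hERG after potassium depolarization seen as dye fluorescence rise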
KCC2 mod: modulators of human KCC2 chloride dependent transport. Q9H2X9. KCC2 cells, thallium flux FluoZin-2 fluorescence. B-score of Tl+ flux slope (higher = more flux/activation; lower = inhibition) at 10 µM. 2.2% of 190,000 active. AID 1456;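 active = thallium flux slope and its plate-corrected score both differing from the plate sample mean at a set confidence after two filtering rounds, in either direction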;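 also: slope of fluorescence scaled to starting intensity during 10 to 20 s after thallium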
* hit, by the source's call; i = inactive; . = not tested or not shown.

SMILES | KCNQ1 inh | KCNK9 block | KCNK3 inh | KCNQ1 act | hERG protect | KCC2 mod
CC(NC(=O)c1ccc(Cn2cc([N+](=O)[O-])cn2)o1)c1ccccc1 (centres undefined) | i | i | i | i | -6 | -0.29
CC(=N\NC(=O)c1ccc([N+](=O)[O-])cc1)/C(=N/O)C(=O)Nc1ccccc1 | 6* | i | i | i | -14 | .
Cc1noc(C)c1COc1ccc(C(=O)OCC(=O)NC23CC4CC(CC(C4)C2)C3)cc1 | i | i | i | i | -10 | .
COc1cc(/C=C2/C(=O)NN(c3ccccc3)C2=O)cc(Br)c1O | i | i | i | i | 6.8* | .
Fc1cccc2sc(Nc3nnc(-c4ccccc4)o3)nc12 | i | i | i | 66* | 51* | .
CC(C)N=c1cc2n(-c3ccc(Cl)cc3)c3ccccc3nc-2cc1Nc1ccc(Cl)cc1 | 17* | -10* | i | i | -22 | .
COc1ccc2oc(C(=O)Nc3nccs3)c(C)c2c1 | i | -7.9* | i | i | -12 | .
Cc1ccc(F)c([C@H]2[C@@H]3C=CCC[C@@]3(C)C(=O)N2Cc2ccccc2)c1 | 8* | i | i | i | -6 | -0.77
Cn1ccc(NS(=O)(=O)c2cc(Br)ccc2Br)n1 | . | . | i | . | . | .
CCN1CCN(c2nnc(-c3ccccc3)c3ccccc23)CC1 | i | i | i | i | -3 | .
Cc1ccc(S(=O)(=O)N2CCC(=O)N(C(COC(=O)Nc3ccccc3)Cc3ccccc3)CC2)cc1 (centres undefined) | i | -6.7* | i | i | -16 | -4.2
O=C(CN1CC[n+]2c(-c3cccs3)csc21)c1ccc(-c2ccccc2)cc1 | i | i | i | i | -22 | 3.2*
CC(C)CC(=O)NC(=S)Nc1nc(-c2cccc3ccccc23)cs1 | i | i | i | 34* | 0 | .
COc1cc(OC)cc(-c2nc3ccccc3c(=O)n2OC(=O)c2ccc(C)c(C)c2)c1 | 7* | i | i | i | -3 | -1.3
O=c1c2cccnc2n(-c2ccccc2)n1Cc1ccc(Cl)cc1 | i | i | i | 14* | -8 | -0.34
Cc1nc(SC(C)C(=O)c2c(N)n(C)c(=O)n(C)c2=O)c2c(C)c(C)sc2n1 (centres undefined) | i | i | i | 14* | -6 | .
CC(C)(C)C1(O)CC(C(F)(F)F)=NN1C(=O)Cc1ccc([N+](=O)[O-])cc1 (centres undefined) | i | i | i | 12* | -2 | 0.45
Cc1ccc(OCCC(=O)OCC(=O)N2CCN(S(=O)(=O)c3ccc(Cl)cc3)CC2)cc1 | i | i | i | i | -3 | .
COc1ccc2cc1Oc1ccc(cc1)CC1c3c(cc(OC)c4c3Oc3cc5c(cc3O4)CCNC5C2)CCN1C (centres undefined) | 9* | i | i | i | -20 | -1.3
CCOc1ccc(NC(=S)Nc2ccc(OCC)cc2)cc1 | i | i | i | i | -21 | 0.44
Cc1cccc(C)c1NC(=O)CNC(=O)C(Cc1ccccc1)NC(=O)c1ccccc1 (centres undefined) | i | i | i | i | -9 | .
O=S(=O)(c1ccc(Br)cc1)c1nc(-c2ccco2)oc1NCCCn1ccnc1 | . | . | i | . | . | .
COc1ccc(N2Nc3n[nH]c(N)c3N2)cc1 | i | i | i | i | -10 | -0.35
Fc1cccc(Cl)c1/C=N/Nc1c(Cl)cncc1Cl | i | i | i | i | -5 | 1.1
CC(=O)Nc1ccc(S(=O)(=O)NCCS(=O)(=O)N2CCN(c3ccccc3F)CC2)cc1 | i | i | i | i | -11 | .
SMILES | KCNQ1 inh | KCNK9 block | KCNK3 inh | KCNQ1 act | hERG protect | KCC2 mod
N#Cc1ccc(NC(=O)Nc2ccc(Oc3ccc(NC(=O)Nc4ccc(C#N)cc4)cc3)cc2)cc1 | 9* | i | i | i | -15 | -0.64
Cc1cccc(N2CCN(S(=O)(=O)c3ccc4c(c3)CC(C)N4C(=O)C3CC3)CC2)c1C (centres undefined) | 6* | i | i | i | -7 | .
CCOc1ccccc1NC(=O)[C@@H](NC(=O)c1cccc(S(=O)(=O)N2CCOCC2)c1)C(C)C | i | i | i | i | -8 | -0.027
Cn1c(=O)c2c(nc(Br)n2C/C=N/NC(N)=S)n(C)c1=O | i | i | i | i | -7 | .
CN(c1ccccc1)c1ccc(/C=C(/CCC(=O)O)c2nc3ccccc3s2)cc1[N+](=O)[O-] | . | . | i | . | . | .
COc1ccc(Cc2nc3ccc(C(=O)NCCSC)cc3o2)cc1 | i | i | i | i | -3 | .
COc1ccc(N(CC(=O)N2CCN(Cc3ccccc3)CC2)S(C)(=O)=O)cc1OC | i | i | i | i | 9.3* | .
CC1Cc2ccccc2N1C(=S)NC(=O)c1ccc(Cl)cc1Cl (centres undefined) | i | i | i | 24* | 32* | 51*
COc1ccc(CCC(=O)NCCOc2ccc(C)cc2)cc1 | i | i | i | 11* | -3 | .
O=C(N=Nc1c(O)[nH]c2ccc(Br)cc12)c1cc(-c2cccc3ccccc23)n[nH]1 | i | i | i | i | -10 | 0.27
O=C1c2ccccc2C2(c3cc(C(F)(F)F)cc(C(F)(F)F)c3)NCCN12 (centres undefined) | i | i | i | 14* | -8 | .
CC12CCC(=O)C=C1CCC1C2C(O)CC2(C)C(c3csc(N)n3)CCC12 (centres undefined) | . | . | i | . | . | .
O=C(O)CCCCn1c(SCC(=O)Nc2ccccc2C(F)(F)F)nc2ccsc2c1=O | i | i | i | i | -4 | 0.52
O=C1NC(=S)SC1=C1CCCCCC1 | i | i | i | 63* | 27* | .
Cc1c(C(=O)Nc2ccc(F)c(F)c2)oc2ccc(S(=O)(=O)N3CCCCC3)cc12 | i | i | -10* | i | -4 | -1.3
Cc1cccc(NC(=O)c2cccc(NC(=O)Cc3cccs3)c2)c1 | i | -6.9* | i | i | -9 | .
CCN1CCSc2ccc(C(=O)NCc3ccccc3C)cc21 | i | i | i | i | -12 | .
CCOC(=O)c1ccc(N2C(=O)c3n[nH]c(C)c3C2c2ccc(O)cc2)cc1 (centres undefined) | i | -7.1* | i | i | -6 | -0.73
CCOC(=O)c1cccc(NC(=O)c2ccc(NC(=O)c3ccco3)cc2)c1 | i | i | i | i | -9 | .
C=CCNC(=O)COC(=O)c1ccc(Cl)c(S(=O)(=O)N(Cc2ccccc2)c2ccccc2)c1 | 6* | i | i | i | -7 | -3.1
O=C1C(Cl)=C(N2CCOCC2)C(=O)N1c1cccc(C(F)(F)F)c1 | i | i | i | i | -6 | .
c1ccc(-c2cc(N3CCOCC3)nc3ccccc23)cc1 | 6* | i | i | i | -5 | 0.2
COc1cc(/C=C(\C#N)C(=O)c2c[nH]c3ccccc23)cc(OC)c1O | 7* | i | i | i | -13 | -2.9

Bioassay records: PubChem, several laboratories
